Experimental data reported in PubChem BioAssay AID493150 (Broad Institute, 2011).
Values joined by “and” are separate entries in the source; they are usually repeats but may differ in a detail not shown here. Equal entries are not always repeated. Records with an inconclusive call do not appear. Active and inactive are the calls of the source.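 The calls were made as follows: active = compound whose fitted half-maximal growth inhibition concentration stays within ten times its top tested dose in every replicate test; inconclusive = replicate tests disagree, or flat partial inhibition, or poor curve fit; inactive = every replicate test inactive, including wrong-direction or flat responses.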

System: not listed separately
Test: growth inhibition of fluconazole-resistant C. albicans, confirmation, CaCi-2 strain, Alamar Blue, dry powder, set 5 (AID 493150)
Settings: C. albicans CaCi-2 + fluconazole, Alamar Blue growth, 48 h; at 10 µM (top of the series)
In short: (§1)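 Assay system: clinical Candida albicans isolate CaCi-2, resistant to fluconazole; amount: inoculum OD600 0.00015; medium: RPMI-based defined growth medium buffered with MOPS; also added: fluconazole 8 µg/mL; incubation: 48 h humidified 37 °C exposure, 2 h room-temperature dye step; detection: Alamar Blue fluorescence, 1:200 final dye, Ex 544 nm, Em 590 nm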

| SMILES | activity change, negative = inhibition |
| --- | --- |
| COC(=O)Cn1nc(-c2cncnc2)c2ccccc21 | -5.14% (inactive) |

Same assay, conditions: C. albicans CaCi-2 + fluconazole, Alamar Blue growth, 48 h; at 12 µM (top of the series)

| SMILES | activity change, negative = inhibition |
| --- | --- |
| COC(=O)Cn1nc(-c2ccccc2)c2ccc(C#N)cc21 | -14.7% (inactive) |
| COC(=O)CCn1nc(-c2ccccc2)c2ccccc21 | 1.2% (inactive) |
| N#CCn1nc(-c2ccccc2)c2ccccc21 | -18.5% (inactive) |
| c1ccc(-c2nn(Cc3ncco3)c3ccccc23)cc1 | 1.86% (inactive) |
| CC(C)OC(=O)Cn1nc(-c2ccccc2)c2ccccc21 | 11.7% (inactive) |
| c1ccc(-c2nn(Cc3nn[nH]n3)c3ccccc23)cc1 | -7.06% (inactive) |
| CCOC(=O)Cn1nc(-c2ccccc2)c2ccccc21 | 4.8% (inactive) |
| COCCn1nc(-c2ccccc2)c2ccccc21 | -9.42% (inactive) |
| CC(C)(C)OC(=O)Cn1nc(-c2ccccc2)c2ccccc21 | 17.1% (inactive) |
| O=C(Cn1nc(-c2ccccc2)c2ccccc21)Oc1ccccc1 | -4.43% (inactive) |
| COC(=O)Cn1nc(-c2ccc(C(F)(F)F)cc2)c2ccccc21 | -0.629% (inactive) |

System: C. albicans CaCi-2 (fluconazole-resistant clinical isolate) + fluconazole, Alamar Blue growth, 48 h
Test: as above
Settings: not given
In short: as §1

| SMILES | AC50 |
| --- | --- |
| COC(=O)Cn1nc(-c2ccc(F)cc2)c2ccccc21 | 5.61 µM |
| COC(=O)Cn1nc(-c2cccc(F)c2)c2ccccc21 | 1.41 µM |
| COC(=O)Cn1nc(-c2ccccc2)c2cc(C)ccc21 | 3.28 µM |
| COC(=O)Cn1nc(-c2ccc(OC)cc2)c2ccccc21 | 4.22 µM |
| COC(=O)Cn1nc(-c2cccc(C)c2)c2ccccc21 | 0.647 µM |
| COC(=O)Cn1nc(-c2ccccc2OC)c2ccccc21 | 6.22 µM |
| COC(=O)Cn1nc(-c2ccccc2)c2ccccc21 | 1.2 µM |
| COC(=O)Cn1nc(-c2ccccc2)c2cc(F)ccc21 | 4.63 µM |
| COC(=O)Cn1nc(-c2ccccc2)c2ccc(C)cc21 | 3.14 µM |
| COC(=O)Cn1c2ccccc2c2nc3n(c(=O)c21)CCS3 | 3.83 µM |
| COC(=O)Cn1nc(-c2ccccc2)c2ccc(F)cc21 | 5.1 µM |
| COC(=O)Cn1nc(-c2ccccc2)c2cc(OC)ccc21 | 10.4 µM |
| COC(=O)Cn1nc(-c2cccc(OC)c2)c2ccccc21 | 0.44 µM |
| COC(=O)Cn1nc(-c2ccccc2)c2ccc(Cl)cc21 | 3.79 µM |
| O=C(Cn1c2ccccc2c2nc3n(c(=O)c21)CCS3)N1CCCC1 | 1.04 µM and 1.87 µM |
| COC(=O)Cn1nc(-c2ccccc2)c2ccc(OC)cc21 | 7.51 µM |
